Reference: ChEMBL document CHEMBL1135653, “Novel apoptosis-inducing trans-platinum piperidine derivatives: synthesis and biological characterization” (J Med Chem, 2002)
Where “and” joins values, the source holds several entries; their conditions need not be identical. Identical values can stand only once.

Tests used:
[1] = In vitro growth inhibition against C-26 cells incubated for 24 hr using cytotoxicity assay; type: functional, cell-based, Mus musculus
Summary of the method: (§1)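 Methylene blue staining assay. Exponentially growing cells plated, incubated 24 h, then drugs added at various concentrations (saline for controls), four wells per variant. Drug exposure 4, 24 or 72 h, then washed and grown in fresh medium to 72 h total. Cells fixed in 2.5% glutaraldehyde, stained with 1% MB in 0.1 M borate pH 8.5, dye extracted with 0.1 N HCl at 37 °C, OD read at 620 nm. IC50 given as mean ± SD from at least two experiments.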

[2] = In vitro growth inhibition against C-26 cells incubated for 4 hr using cytotoxicity assay; type: functional, cell-based, Mus musculus; summary of the method: as §1
[3] = In vitro growth inhibition against C-26 cells incubated for 72 hr using cytotoxicity assay; type: functional, cell-based, Mus musculus; summary of the method: as §1
OV-1063 [4] = assay: In vitro growth inhibition against OV-1063 cells incubated for 4 hr using cytotoxicity assay; type: functional, cell-based, Homo sapiens; summary of the method: as §1
OV-1063 [5] = assay: In vitro growth inhibition against OV-1063 cells incubated for 72 hr using cytotoxicity assay; type: functional, cell-based, Homo sapiens; summary of the method: as §1
OV-1063 [6] = assay: In vitro growth inhibition against OV-1063 cells incubated for 24 hr using cytotoxicity assay; type: functional, cell-based, Homo sapiens; summary of the method: as §1
[7] = Solubility was determined in DDW(double distilled water) at 37 degrees Centigrade; type: physicochemical; conditions: buffer

Solubility [7] | Substance | IC50 [1] | IC50 [2] | IC50 [3] | IC50 (OV-1063 [4]) | IC50 (OV-1063 [5]) | IC50 (OV-1063 [6])
– | cis-[ptcl2(NH3)(4-pic)] | 11 µM and 4.7 µM | 12 µM and 5.1 µM | 11 µM and 3.7 µM | 18 µM and 6 µM | 14 µM and 4 µM | 16 µM and 5.1 µM
2100 µg/mL | CISPLATIN | 0.6 µM | 1.5 µM | 0.2 µM | 2 µM | 0.5 µM | 0.7 µM
30 µg/mL | trans-[ptcl2(4-pic)(pip)] | 2.5 µM | 4.5 µM | 1.75 µM | 6.5 µM | 4.5 µM | 6 µM
7500 µg/mL | trans-[ptcl2(4-pic)(pz)] HCl | 4.5 µM | 5.5 µM | 3.5 µM | 7.4 µM | 5.1 µM | 6 µM
240 µg/mL | TRANSPLATIN | 46 µM | 64 µM | 41 µM | 81 µM | 52 µM | 73 µM
